A word on the IC50: it is the concentration that inhibits the measured activity by half.

IC50 data for twelve compounds are collected here from ChEMBL document CHEMBL1926540, “Conformationally restricted analogs of the direct thrombin inhibitor FM 19” (Bioorg Med Chem, 2011).

In this assay the target is Prothrombin (Homo sapiens, UniProt P00734). Description: Inhibition of human alpha-thrombin using sarcosine-Pro-Arg-p-nitroanilide as substrate preincubated for 5 mins before substrate addition measured after 10 mins by spectrophotometry. Put shortly:
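Human α-thrombin (>95% pure, 5070 U/mg) kept on ice in assay buffer (10 mM Tris, 150 mM NaCl, pH 7.6). Enzyme preincubated with peptide 5 min at 37 °C, then chromogenic substrate added. Final concentrations: 2 nM enzyme, 200 substrate. Nine peptide concentrations, each in triplicate.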
Compound `Cc1ccc(C[C@H](NC(=O)[C@@H](C)NC(=O)[C@@H]2CCCN2C(=O)[C@@H]2C[C@@H]3CCCC[C@@H]3N2C(=O)[C@@H](C)CCCN=C(N)N)C(N)=O)cc1` gave an IC50 of 9.8 µM.

As to `Cc1ccc(C[C@H](NC(=O)[C@@H](C)NC(=O)[C@@H]2CCCN2C(=O)[C@@H]2C[C@@H]3CCCC[C@@H]3N2C(=O)c2cccc(C(=N)N)c2)C(N)=O)cc1`, the IC50 was 1.03 µM.

`Cc1ccc(C[C@H](NC(=O)[C@@H](C)NC(=O)[C@@H]2CCCN2C(=O)[C@@H]2C[C@@H]3CCCC[C@@H]3N2C(=O)[C@@H](N)CCCN=C(N)N)C(N)=O)cc1` returned an IC50 of 73 µM.

`Cc1ccc(C[C@H](NC(=O)[C@@H](C)NC(=O)[C@@H]2CCCN2C(=O)[C@@H]2C[C@@H]3CCCC[C@@H]3N2C(=O)Cc2ccc(C(=N)N)cc2)C(N)=O)cc1`: the half-maximal inhibitory concentration (IC50) is 0.45 µM.

`Cc1ccc(C[C@H](NC(=O)[C@@H](C)NC(=O)[C@@H]2CCCN2C(=O)[C@@H]2C[C@@H]3CCCC[C@@H]3N2C(=O)[C@H](N)CCCN=C(N)N)C(N)=O)cc1` returned an IC50 of 4.4 µM.

For the compound `Cc1ccc(C[C@H](NC(=O)[C@@H](C)NC(=O)[C@@H]2CCCN2C(=O)[C@@H]2C[C@@H]3CCCC[C@@H]3N2C(=O)[C@H]2CC[C@H](N=C(N)N)CC2)C(N)=O)cc1`, the IC50 was determined as 2.5 µM.

For `Cc1ccc(C[C@H](NC(=O)[C@@H](C)NC(=O)[C@@H]2CCCN2C(=O)[C@@H]2C[C@@H]3CCCC[C@@H]3N2C(=O)[C@H](C)CCCN=C(N)N)C(N)=O)cc1`, half-maximal inhibition (IC50) required 98 µM.

`Cc1ccc(C[C@H](NC(=O)[C@@H](C)NC(=O)[C@@H]2CCCN2C(=O)[C@@H]2C[C@@H]3CCCC[C@@H]3N2C(=O)Cc2cccc(C(=N)N)c2)C(N)=O)cc1` returned an IC50 of 26.2 µM.

For `Cc1ccc(C[C@H](NC(=O)[C@@H](C)NC(=O)[C@@H]2CCCN2C(=O)[C@@H]2C[C@@H]3CCCC[C@@H]3N2C(=O)c2ccc(C(=N)N)cc2)C(N)=O)cc1`, the 50% inhibitory concentration (IC50) turned out to be 0.51 µM.

As to `Cc1ccc(C[C@H](NC(=O)[C@@H](C)NC(=O)[C@@H]2CCCN2C(=O)[C@@H]2C[C@@H]3CCCC[C@@H]3N2C(=O)c2ccc(NC(=N)N)cc2)C(N)=O)cc1`, the midpoint of inhibition, the IC50, lay at 0.57 µM.

As to H-RPPGF-OH, the IC50 is 601 µM.

The compound `Cc1ccc(C[C@H](NC(=O)[C@@H](C)NC(=O)[C@@H]2CCCN2C(=O)[C@@H]2C[C@@H]3CCCC[C@@H]3N2C(=O)[C@H]2CC[C@@H](N=C(N)N)CC2)C(N)=O)cc1` returned an IC50 of 19.5 µM.
